Bioassay records deposited in PubChem BioAssay by several laboratories.
SF-1 act = SF-1 (human) activation; actives 1.9% (n = 65,000); Q13285; CHO-K1 Gal4-SF-1 LBD luciferase reporter; % increase over DMSO SF-1-specific signal; AID 522; activation, % at 10 µM;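 active = activation above the mean activation of all tested compounds plus 3 SD, cut at about 50% in these data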
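Assay system: CHO-K1 cells co-transfected with Gal4 DBD–human SF-1 LBD, 5xGal4 luciferase reporter / Input: 4,000 cells per well / Incubation: 20 h compound exposure at 37 °C after 1 h cell settling / Detection: SteadyLite luciferase luminescence / Control set: DMSO negative control and −SF1 background wells / Replication: one test per compound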
Mac1 fbg inh = inhibitors of human CD11b/CD18 binding to fibrinogen. inhibition, % at 10 µM. P05107+P11215. actives 0.54% (n = 93,000). K562 CD11b/CD18 adhesion to fibrinogen, ATPlite luminescence; Mn2+ added to activate the integrin;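 active = primary inhibition of 50% or more at 10 µM, then 40% or more on retest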
Target sequence (P05107 whole entry, looked up, other chains not shown): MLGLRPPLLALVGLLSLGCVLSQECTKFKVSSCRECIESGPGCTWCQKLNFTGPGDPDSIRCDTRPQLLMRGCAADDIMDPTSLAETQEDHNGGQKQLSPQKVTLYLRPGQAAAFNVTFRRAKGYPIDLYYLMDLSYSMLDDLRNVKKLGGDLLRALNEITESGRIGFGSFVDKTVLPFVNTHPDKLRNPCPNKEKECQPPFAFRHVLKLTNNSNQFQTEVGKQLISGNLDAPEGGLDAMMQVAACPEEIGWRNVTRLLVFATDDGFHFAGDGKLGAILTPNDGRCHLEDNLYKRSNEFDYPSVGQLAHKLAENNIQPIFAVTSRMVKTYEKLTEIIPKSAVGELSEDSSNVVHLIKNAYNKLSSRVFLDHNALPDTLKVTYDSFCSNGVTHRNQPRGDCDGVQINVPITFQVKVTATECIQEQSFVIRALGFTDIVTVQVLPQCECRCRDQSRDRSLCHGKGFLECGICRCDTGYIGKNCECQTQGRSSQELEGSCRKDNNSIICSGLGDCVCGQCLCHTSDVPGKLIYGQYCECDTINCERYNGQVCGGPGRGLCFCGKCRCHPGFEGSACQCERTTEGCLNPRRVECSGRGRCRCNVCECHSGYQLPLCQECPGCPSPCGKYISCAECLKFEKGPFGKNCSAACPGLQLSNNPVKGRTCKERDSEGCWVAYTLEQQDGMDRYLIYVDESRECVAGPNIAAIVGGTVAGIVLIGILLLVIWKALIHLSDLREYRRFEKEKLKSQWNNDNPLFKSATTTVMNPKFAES
MT1-MMP txn act = activates MT1-MMP transcription; HT1080 MT1-MMP promoter luciferase reporter, luminescence, overnight; stronger effect = higher value; actives 0.16% (n = 86,000); activation factor at 10 µM;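 active = activation factor of at least 2 for MT1-MMP transcription at 10 µM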
Candida biofilm = kills Candida albicans biofilms; inhibition, % at 6 µM; actives 0.14% (n = 85,000); C. albicans biofilm + clotrimazole, Alamar Blue;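 active = inhibition above 20%; inactive = inhibition below 20%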;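 also: preformed 24 hr biofilms exposed to compound for 48 hr; 0% = biofilm without compound and 100% = blank killed by clotrimazole plus chlorhexidine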
CD11b adhes enh = CD11b/CD18-fibrinogen binding enhancement; activation, % at 10 µM; AID 1499; K562 CD11b/CD18 adhesion to fibrinogen, ATPlite luminescence; P05107+P11215; actives 0.07% (n = 93,000);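 active = 10 µM primary screen giving 50% or more activity, confirmed by 40% or more on retest at that dose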
RORa activator = activates the human nuclear receptor RORA | CHO-K1 Gal4-RORA LBD luciferase reporter, luminescence; percent increase over mock-subtracted basal signal | activation, % at 10 µM | actives 1.5% (n = 65,000);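 active = activation above the mean of all tested compounds plus 3 SD, cut at about 49% in these data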;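 also: 0% = DMSO-treated RORA cells and 100% = added signal equal to DMSO minus mock-transfected cells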
The depositor's hits bear a star; / = no result given. Shown are actives, neighbours in structure and some others; about 2.2% of the full set was active somewhere.

SMILES	SF-1 act	Mac1 fbg inh	MT1-MMP txn act	Candida biofilm	CD11b adhes enh	RORa activator
Cc1ccc2c(CC(=O)N3CCc4ccccc43)coc2c1	86.6*	-0.6	1.4	-1.9	0.6	48.0
O=c1c2c3c(sc2nc2n1CCCS2)CCCC3	70.9*	9.9	1.7	2.3	1.9	39.4
O=C(NCc1ccccc1)c1sc(=S)n2c1[nH]c(=O)c1ccccc12	/	102.9*	1	7.7	-7.0	/
Cc1ccccc1OCc1nnc(SCC(=O)Nc2ccc3c(c2)oc2ccccc23)n1C	7.0	-0.2	1.3	6.2	-2.1	-19.8
CC1CN(c2ncnc3c2cnn3-c2ccc(Cl)cc2)CC(C)O1 (stereo not given)	74.7*	-13.4	1.5	7.4	-1.0	67.1*
CC1=NN(C(=O)c2ccc(Br)cc2)C(O)(C(F)(F)OC(F)(F)F)C1 (stereo not given)	/	92.7*	/	/	-10.7	/
CCCn1c(-c2cccs2)nc2nc3ccccc3nc21	/	2.1	1.1	4.6	4.0	/
CN1C(=O)CSc2ccc(NC(=O)N3CCN(c4ccccn4)CC3)cc21	-17.3	27.3	0.9	-5.4	0.1	-18.6
CC1N(C)c2cc(NC(=O)c3ccco3)ccc2C1(C)C (stereo not given)	71.3*	0.9	1.4	5.7	-4.7	33.1
COc1cccc(C(=O)/C=C/Nc2cc(C)ccc2O)c1	56.0*	13.0	1.5	-1.9	-4.6	21.9
C=CCn1c(NC(=O)c2ccccc2Cl)c(C#N)c2nc3ccccc3nc21	-11.4	96.6*	1.1	-2.3	-8.2	27.6
CN(C)CCCN1C(=O)C(=O)/C(=C(/O)c2ccc(S(=O)(=O)N(C)C)cc2)C1c1ccncc1 (stereo not given)	5.5	/	1.1	4.9	/	-23.4
N#Cc1ccc(OCC(=O)OCC(=O)NCCC2=CCCCC2)cc1	/	-10.5	/	/	5.9	/
Cc1cc(CNC(=O)[C@H](C)[C@H]2C[C@]2(C)[C@H](NC(=O)OCc2ccccc2)c2ccccc2)nn1C	/	/	1.1	/	/	/
CN(C)C(=O)[C@H]1C[C@@H]1[C@H](NC(=O)CNC(=O)[C@@H]1CCCN1C(=O)[C@H]1C[C@@H]1[C@H](NC(=O)OCc1ccccc1)c1ccccc1)c1ccccc1	/	/	1.2	/	/	/
Cc1cnc(NC(=O)CSc2nnc(-c3ccccc3)o2)s1	87.9*	/	1.2	6.4	/	20.6
Cc1ccc2nc(-c3ccccc3)cn2c1	-89.2	68.7*	0	7.9	-7.4	-89.0
Cc1nc2cc(NCc3nc4ccccc4n3Cc3ccccc3)ccc2n1C	23.2	38.0	1.1	7.3	-2.2	50.4*
CCOC(=O)c1ccccc1NC1c2ccccc2C(=O)N1c1ccc(C)cn1 (stereo not given)	62.4*	1.6	/	4.4	2.7	21.9
C/C(=N\NS(=O)(=O)c1ccc(Cl)c([N+](=O)[O-])c1)c1cc2ccccc2o1	/	97.0*	/	/	-9.7	/
COc1ccc(Cn2c(-c3ccc(C)cc3)c[n+]3ccccc23)cc1	/	33.7	/	/	0.5	/
CC1(C)NC(=O)N(CC(O)COC2CCCCC2)C1=O (stereo not given)	-2.2	-4.0	1.1	8.4	-5.9	1.1
CC(=O)c1ccc(N2CCN(C(C)C(=O)NC3CCCc4ccccc43)CC2)cc1 (stereo not given)	/	13.8	/	/	2.7	/
COC(=O)C(Nc1ccccc1Cl)(c1cc(C)c(O)c(C)c1)C(F)(F)F (stereo not given)	/	13.1	/	/	-4.9	/
Cc1ccc(C)c(S(=O)(=O)C(C#N)c2nc3ccccc3nc2N2CCOCC2)c1 (stereo not given)	-4.5	95.0*	1	4.3	-9.9	-4.4
SMILES	SF-1 act	Mac1 fbg inh	MT1-MMP txn act	Candida biofilm	CD11b adhes enh	RORa activator
CCN(CC)c1ccc(C=N/C(C#N)=C(\N)C#N)cc1	56.8*	4.1	1.1	10.4	-4.5	28.0
COC(=O)Cn1c(C(=O)N(C)C)cc2c1C[C@H]1CN(C(=O)c3ccccc3)[C@@](Cc3ccc(OC)cc3)(C(=O)OC)[C@@H]21	/	/	1.2	/	/	/
Clc1nc2sccn2c1/C=N/n1cnc2ccccc21	39.8	-7.5	1.2	6.7	-3.5	52.3*
COc1ccc(-c2cn3ccc4ccccc4c3n2)cc1	/	/	2.5*	8.5	/	/
c1ccc2c(c1)NC1(CCCC1)n1c-2nc2ccccc21	59.3*	26.6	1.7	-0.8	-3.0	40.4
Nc1c(C(=O)NCc2ccco2)sc2nc3c(cc12)C(=O)CCC3	31.3	-7.4	1.1	1.3	6.7	6.8
Fc1cccc(Cl)c1Cn1nnc(-c2ccc3c(c2)OCO3)n1	70.5*	7.0	1.2	3.1	3.1	56.0*
O=C(Nc1cc(C(F)(F)F)ccc1N1CCOCC1)c1cn2ccccc2n1	/	-3.4	1.2	2.4	1.8	/
Clc1ccc(CSc2nc3ccncc3[nH]2)cc1	/	88.3*	/	3.7	-17.7	/
COC(=O)/C=C1/S/C(=N/N=C/c2ccc(N(C)C)cc2)NC1=O	/	-1.8	/	/	10.6	/
COc1ccc(NC(=O)c2cc(-c3ccc(C)o3)nc3ccccc23)cc1OC	23.6	-16.3	1.2	-4.1	12.6	53.0*
Cc1ccccc1NC(=O)CN1C(=O)S/C(=C\c2cccn2-c2cccc(C(=O)O)c2)C1=O	/	-13.8	/	/	-2.3	/
Cc1cc(-n2ccc(=O)[nH]c2=O)nc(-c2ccccc2)n1	0.5	-1.7	1.1	9.2	-1.3	-2.9
CCCCNc1nc2ccccc2[nH]1	/	-1.2	1.1	8.9	0.7	/
COc1ccc2nc(N3CCCC3)c(C#N)cc2c1	9.1	-19.3	1.3	8.7	-2.5	13.5
COc1cccc(-c2noc(-c3cccs3)n2)c1	-8.4	-3.9	1.3	6.4	1.5	66.5*
O=C(c1cc(-c2ccc(Cl)c(Cl)c2)on1)N1CCCCC1	43.0	-6.3	1.5	-0.1	-3.1	92.4*
Cc1csc(NC(=O)c2cc3c(s2)-c2ccccc2OC3)n1	43.0	28.9	1.6	-1.8	10.3	63.4*
Cc1cccc(NCc2nc3ccccc3n2Cc2ccccc2)c1	/	4.1	1.4	1.4	-3.5	/
O=C1C(C=NCc2ccccn2)=C(O)c2ccccc21	54.9*	/	1.7	-4.9	/	47.4
NC(=O)c1oc2ccccc2c1NC(=O)c1nc2ccccc2s1	63.6*	-11.9	1.5	6.4	10.6	83.2*
Cc1cccc(C(=O)Nc2cccc(-c3cnc4ccccc4n3)c2)c1	/	3.8	/	/	2.8	/
O=C(Nc1ccc2nc(-c3ccccc3)[nH]c2c1)c1ccco1	/	-11.0	1.6	6.1	-3.7	/
O=C(c1cc2c(s1)-c1ccccc1OC2)N1CCN(c2ccccc2)CC1	/	5.9	/	2.2	-2.0	/
CC(C)C(=O)Nc1cccc(-c2nc3ccccc3o2)c1	51.6*	-16.8	1.1	2.1	4.2	24.1
C=CCn1c(NC(=O)c2ccccc2)c(C#N)c2nc3ccccc3nc21	14.0	/	1	8.5	/	11.8
CC1CCCCC1NC(=O)C(Cc1ccccc1)NS(=O)(=O)c1cccs1 (stereo not given)	/	-34.1	1	-0.4	1.3	/
Cn1nccc1C(=O)OCC(=O)Nc1nc(-c2ccccc2)cs1	49.6*	-3.3	1.5	8.2	-3.3	45.7
O=c1cc2c(nn1Cc1ccccc1Cl)-c1ccccc1CC2	/	7.0	1.3	3.5	-1.0	/
